From ChEMBL document CHEMBL2311305, “Antiproliferative potency of novel benzofuran-2-carboxamides on tumour cell lines: cell death mechanisms and determination of crystal structure” (Eur J Med Chem, 2013)

Key:
[1] = system: SK-BR-3; assay: Cytotoxicity against human SKBR3 cells after 72 hrs by MTT assay; assay type: functional, cell-based; settings: SK-BR-3, 72 h
In short: (§1)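 Cells seeded at 3000-6000 per well on day 0, according to cell line doubling time. Compound added in five 10-fold dilutions, 72-h incubation, then MTT colorimetric read-out. Absorbances converted to percentage growth by NCI formulae. IC50 obtained by linear regression between the concentrations bracketing PG 50; ">100" assigned when no concentration reaches it. Quadruplicate points, three independent experiments.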

[2] = system: SW-620; assay: Cytotoxicity against human SW620 cells after 72 hrs by MTT assay; assay type: functional, cell-based; in short: as §1
[3] = system: MIA PaCa-2; assay: Cytotoxicity against human MIAPaCa2 cells after 72 hrs by MTT assay; assay type: functional, cell-based; in short: as §1
[4] = system: MCF7; assay: Cytotoxicity against human MCF7 cells after 72 hrs by MTT assay; assay type: functional, cell-based; in short: as §1
[5] = system: HeLa; assay: Cytotoxicity against human HeLa cells after 72 hrs by MTT assay; assay type: functional, cell-based; in short: as §1
[6] = system: WI-38; assay: Cytotoxicity against human WI38 cells after 72 hrs by MTT assay; assay type: cell-based; in short: as §1

For `O=C(Nc1ccc([N+](=O)[O-])cn1)c1cc2ccccc2o1`, the IC50 [1] was > 100 µM, the IC50 ([2]; Homo sapiens, SW-620, 72 h) was 76.5 µM and the IC50 ([3]; Homo sapiens, MIA PaCa-2, 72 h) was 73.1 µM. For the same compound, the IC50 ([4]; Homo sapiens, MCF7, 72 h) was 82.8 µM, the IC50 ([5]; Homo sapiens, HeLa, 72 h) was 42.4 µM and the IC50 ([6]; Homo sapiens, WI-38, 72 h) was 37.8 µM.

For `O=C(Nc1nc2ccc(C3=NCCN3)cc2s1)c1cc2ccccc2o1`, the IC50 [1] was > 100 µM, the IC50 ([2]; Homo sapiens, SW-620, 72 h) was 56.4 µM and the IC50 ([3]; Homo sapiens, MIA PaCa-2, 72 h) was 97.1 µM. The IC50 ([4]; Homo sapiens, MCF7, 72 h) was 50.9 µM, the IC50 ([5]; Homo sapiens, HeLa, 72 h) was 59.8 µM and the IC50 ([6]; Homo sapiens, WI-38, 72 h) was 59.2 µM.

For `N#Cc1ccc2nc(NC(=O)c3cc4ccccc4o3)sc2c1`, the IC50 [1] was > 100 µM, the IC50 ([2]; Homo sapiens, SW-620, 72 h) was > 100 µM and the IC50 ([3]; Homo sapiens, MIA PaCa-2, 72 h) was > 100 µM. The IC50 ([4]; Homo sapiens, MCF7, 72 h) was 21.5 µM, the IC50 ([5]; Homo sapiens, HeLa, 72 h) was 89.6 µM and the IC50 ([6]; Homo sapiens, WI-38, 72 h) was 34.9 µM.

With `O=C(Nc1nc2ccc([N+](=O)[O-])cc2[nH]1)c1cc2ccccc2o1` the IC50 [1] was > 100 µM, the IC50 ([2]; Homo sapiens, SW-620, 72 h) was 6.9 µM and the IC50 ([3]; Homo sapiens, MIA PaCa-2, 72 h) was 9.3 µM. It also gave an IC50 ([4]; Homo sapiens, MCF7, 72 h) of 5.2 µM, an IC50 ([5]; Homo sapiens, HeLa, 72 h) of 9.2 µM and an IC50 ([6]; Homo sapiens, WI-38, 72 h) of 8.6 µM.

For `CN(C)c1ccc(NC(=O)c2cc3ccccc3o2)cc1` [listing 1 of 2 here], the IC50 [1] was > 100 µM, the IC50 ([2]; Homo sapiens, SW-620, 72 h) was 54.2 µM and the IC50 ([3]; mia paca-2) was 49.6 µM. It also gave an IC50 ([4]; mcf7) of 8.5 µM, an IC50 ([5]; Homo sapiens, HeLa, 72 h) of 49.1 µM and an IC50 ([6]; Homo sapiens, WI-38, 72 h) of 81.2 µM.

`O=C(Nc1ccc([N+](=O)[O-])cc1)c1cc2ccccc2o1` was tested, and the IC50 [1] was > 100 µM, the IC50 ([2]; Homo sapiens, SW-620, 72 h) was 27.9 µM and the IC50 ([3]; Homo sapiens, MIA PaCa-2, 72 h) was 26.6 µM. It also gave an IC50 ([4]; Homo sapiens, MCF7, 72 h) of 4.9 µM, an IC50 ([5]; Homo sapiens, HeLa, 72 h) of 11.4 µM and an IC50 ([6]; Homo sapiens, WI-38, 72 h) of 47.6 µM.

With `O=C(Nc1nc2ccc([N+](=O)[O-])cc2s1)c1cc2ccccc2o1` the IC50 [1] was > 100 µM, the IC50 ([2]; Homo sapiens, SW-620, 72 h) was > 100 µM and the IC50 ([3]; Homo sapiens, MIA PaCa-2, 72 h) was > 100 µM. For the same compound, the IC50 ([4]; Homo sapiens, MCF7, 72 h) was 63.9 µM, the IC50 ([5]; Homo sapiens, HeLa, 72 h) was 17.5 µM and the IC50 ([6]; Homo sapiens, WI-38, 72 h) was 72.9 µM.

With `N#Cc1ccc(NC(=O)c2cc3ccccc3o2)cc1` the IC50 [1] was 34.2 µM, the IC50 ([2]; Homo sapiens, SW-620, 72 h) was 7.4 µM and the IC50 ([3]; Homo sapiens, MIA PaCa-2, 72 h) was 27.1 µM. For the same compound, the IC50 ([4]; Homo sapiens, MCF7, 72 h) was 7.6 µM, the IC50 ([5]; Homo sapiens, HeLa, 72 h) was 7.6 µM and the IC50 ([6]; Homo sapiens, WI-38, 72 h) was 7.9 µM.

For `N#Cc1ccc2nc(NC(=O)c3cc4ccccc4o3)[nH]c2c1`, the IC50 [1] was > 100 µM, the IC50 ([2]; Homo sapiens, SW-620, 72 h) was 9.2 µM and the IC50 ([3]; Homo sapiens, MIA PaCa-2, 72 h) was > 100 µM. For the same compound, the IC50 ([4]; Homo sapiens, MCF7, 72 h) was > 100 µM, the IC50 ([5]; Homo sapiens, HeLa, 72 h) was > 100 µM and the IC50 ([6]; Homo sapiens, WI-38, 72 h) was 9.1 µM.

With `O=C(Nc1ccc(C2=NCCN2)cn1)c1cc2ccccc2o1` the IC50 [1] was > 100 µM, the IC50 ([2]; Homo sapiens, SW-620, 72 h) was 67.1 µM and the IC50 ([3]; Homo sapiens, MIA PaCa-2, 72 h) was > 100 µM. The IC50 ([4]; Homo sapiens, MCF7, 72 h) was > 100 µM, the IC50 ([5]; Homo sapiens, HeLa, 72 h) was 71.9 µM and the IC50 ([6]; Homo sapiens, WI-38, 72 h) was 68.7 µM.

For `N#Cc1ccc(NC(=O)c2cc3ccccc3o2)nc1`, the IC50 [1] was > 100 µM, the IC50 ([2]; Homo sapiens, SW-620, 72 h) was 69.2 µM and the IC50 ([3]; Homo sapiens, MIA PaCa-2, 72 h) was 44.7 µM. The IC50 ([4]; Homo sapiens, MCF7, 72 h) was 5.3 µM, the IC50 ([5]; Homo sapiens, HeLa, 72 h) was 23.9 µM and the IC50 ([6]; Homo sapiens, WI-38, 72 h) was 52.4 µM.

In the case of `CC(=O)Nc1ccc(NC(=O)c2cc3ccccc3o2)cc1`, the IC50 [1] is reported as > 100 µM, the IC50 ([2]; Homo sapiens, SW-620, 72 h) is reported as > 100 µM and the IC50 ([3]; Homo sapiens, MIA PaCa-2, 72 h) is reported as > 100 µM. The IC50 ([4]; Homo sapiens, MCF7, 72 h) was 45.1 µM, the IC50 ([5]; Homo sapiens, HeLa, 72 h) was 77.3 µM and the IC50 ([6]; Homo sapiens, WI-38, 72 h) was 71.2 µM.

With `CN(C)c1ccc(NC(=O)c2cc3ccccc3o2)cc1` [listing 2 of 2 here] the IC50 ([2]; sw-620) was 86 µM, the IC50 ([3]; mia paca-2) was > 100 µM and the IC50 ([4]; mcf7) was 35.6 µM. The IC50 ([5]; hela) was 83.7 µM and the IC50 ([6]; wi-38) was > 100 µM.
